Source: ChEMBL document CHEMBL1142683, “Multivariate design, synthesis, and biological evaluation of peptide inhibitors of FimC/FimH protein-protein interactions in uropathogenic Escherichia coli” (J Med Chem, 2005)

Columns and labels:
Escherichia coli [1] = assay: Inhibition of FimC/FimH pilus assembly complex formation in Escherichia coli at 50 uM
Method in brief: (§1)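 Competitive ELISA: FimC chaperone coated overnight at 4 °C in PBS pH 7.4, blocked with 3% BSA-PBS 1 h RT. Peptide in DMSO (0.5, 2.5 or 10 nmol; 10, 50, 200 µM) plus FimH (1 pmol, in 3 M urea/MES pH 6.8) 45 min RT. Bound FimH detected with mouse anti-FimH, then alkaline phosphatase anti-mouse IgG, p-nitrophenyl phosphate 1 h dark; A405. DMSO positive control. % inhibition, mean of four replicates.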

Escherichia coli [2] = assay: Inhibition of FimC/FimH pilus assembly complex formation in Escherichia coli at 200 uM; method in brief: as §1
Escherichia coli [3] = assay: Inhibition of FimC/FimH pilus assembly complex formation in Escherichia coli at 10 uM; method in brief: as §1

With H-ADFFFHSIS-OH the inhibition (Escherichia coli [1]) was 16%, the inhibition (Escherichia coli [2]) was 26% and the inhibition (Escherichia coli [3]) was 2%.
Substance H-AFSKSDFIS-OH has an inhibition (Escherichia coli [1]) of -9%, an inhibition (Escherichia coli [2]) of -6% and an inhibition (Escherichia coli [3]) of -5%.
With H-AGGTGTFIS-OH the inhibition (Escherichia coli [1]) was -1%, the inhibition (Escherichia coli [2]) was -2% and the inhibition (Escherichia coli [3]) was -3%.
H-AKGDLLLIS-OH showed an inhibition (Escherichia coli [1]) of 13%, an inhibition (Escherichia coli [2]) of 14% and an inhibition (Escherichia coli [3]) of 3%.
Work on H-ATSFGHWIS-OH yielded an inhibition (Escherichia coli [1]) of 9%, an inhibition (Escherichia coli [2]) of 0% and an inhibition (Escherichia coli [3]) of 12%.
H-AVLASAWIS-OH gave an inhibition (Escherichia coli [1]) of 8%, an inhibition (Escherichia coli [2]) of 18% and an inhibition (Escherichia coli [3]) of 0%.
H-DSTITIRGY-OH showed an inhibition (Escherichia coli [1]) of 14%, an inhibition (Escherichia coli [2]) of 28% and an inhibition (Escherichia coli [3]) of -1%.
H-GGTVHFKGG-OH gave an inhibition (Escherichia coli [1]) of 1%, an inhibition (Escherichia coli [2]) of 3% and an inhibition (Escherichia coli [3]) of -3%.
Work on H-KDLASTLIS-OH yielded an inhibition (Escherichia coli [1]) of 11%, an inhibition (Escherichia coli [2]) of 3% and an inhibition (Escherichia coli [3]) of 16%.
H-KFGDLASIS-OH was tested, and the inhibition (Escherichia coli [1]) was 1%, the inhibition (Escherichia coli [2]) was 7% and the inhibition (Escherichia coli [3]) was 4%.
In the case of H-KGFQLDLIS-OH, the inhibition (Escherichia coli [1]) is reported as 9%, the inhibition (Escherichia coli [2]) is reported as 8% and the inhibition (Escherichia coli [3]) is reported as -7%.
Substance H-KKLKLHFIS-OH has an inhibition (Escherichia coli [1]) of 22%, an inhibition (Escherichia coli [2]) of 39% and an inhibition (Escherichia coli [3]) of 8%.
Work on H-KVSFGLFIS-OH yielded an inhibition (Escherichia coli [1]) of 17%, an inhibition (Escherichia coli [2]) of 29% and an inhibition (Escherichia coli [3]) of 20%.
For H-LDSTLAFIS-OH, the inhibition (Escherichia coli [1]) was 25%, the inhibition (Escherichia coli [2]) was 37% and the inhibition (Escherichia coli [3]) was 10%.
In the case of H-LGSAFLFIS-OH, the inhibition (Escherichia coli [1]) is reported as 29%, the inhibition (Escherichia coli [2]) is reported as 40% and the inhibition (Escherichia coli [3]) is reported as 19%.
Substance H-LTFDGTWIS-OH has an inhibition (Escherichia coli [1]) of 7%, an inhibition (Escherichia coli [2]) of 10% and an inhibition (Escherichia coli [3]) of 0%.
For H-LVGKSHLIS-OH, the inhibition (Escherichia coli [1]) was 0%, the inhibition (Escherichia coli [2]) was 5% and the inhibition (Escherichia coli [3]) was 1%.
For H-NDLKGLFIS-OH, the inhibition (Escherichia coli [1]) was 12%, the inhibition (Escherichia coli [2]) was 14% and the inhibition (Escherichia coli [3]) was 10%.
H-NFFAGHFIS-OH showed an inhibition (Escherichia coli [1]) of 0%, an inhibition (Escherichia coli [2]) of 1% and an inhibition (Escherichia coli [3]) of -1%.
In the case of H-NGFKFTWIS-OH, the inhibition (Escherichia coli [1]) is reported as -3%, the inhibition (Escherichia coli [2]) is reported as 2% and the inhibition (Escherichia coli [3]) is reported as 2%.
For H-NGLQGASIS-OH, the inhibition (Escherichia coli [1]) was 19%, the inhibition (Escherichia coli [2]) was 24% and the inhibition (Escherichia coli [3]) was 10%.
Work on H-NGSDSHFIS-OH yielded an inhibition (Escherichia coli [1]) of 19%, an inhibition (Escherichia coli [2]) of 12% and an inhibition (Escherichia coli [3]) of 3%.
Work on H-NKGTSDWIS-OH yielded an inhibition (Escherichia coli [1]) of 8%, an inhibition (Escherichia coli [2]) of 10% and an inhibition (Escherichia coli [3]) of 3%.
With H-NTGALDSIS-OH the inhibition (Escherichia coli [1]) was 11%, the inhibition (Escherichia coli [2]) was 15% and the inhibition (Escherichia coli [3]) was 2%.
H-NTGQFAFIS-OH was tested, and the inhibition (Escherichia coli [1]) was 7%, the inhibition (Escherichia coli [2]) was 4% and the inhibition (Escherichia coli [3]) was 17%.
Substance H-NTLQLAIIS-OH has an inhibition (Escherichia coli [1]) of 23%, an inhibition (Escherichia coli [2]) of 40% and an inhibition (Escherichia coli [3]) of 7%.
H-NTLQLALIS-OH was tested, and the inhibition (Escherichia coli [1]) was 32%, the inhibition (Escherichia coli [2]) was 50% and the inhibition (Escherichia coli [3]) was 18%.
H-NVSTLHLIS-OH showed an inhibition (Escherichia coli [1]) of 30%, an inhibition (Escherichia coli [2]) of 44% and an inhibition (Escherichia coli [3]) of 18%.
Work on H-TDGQLLWIS-OH yielded an inhibition (Escherichia coli [1]) of 1%, an inhibition (Escherichia coli [2]) of 4% and an inhibition (Escherichia coli [3]) of -8%.
H-TGGAGALIS-OH was tested, and the inhibition (Escherichia coli [1]) was 17% and the inhibition (Escherichia coli [2]) was 3%.
H-TTFTSLSIS-OH gave an inhibition (Escherichia coli [1]) of 35%, an inhibition (Escherichia coli [2]) of 48% and an inhibition (Escherichia coli [3]) of 19%.
H-TVLDFDFIS-OH showed an inhibition (Escherichia coli [1]) of 6%, an inhibition (Escherichia coli [2]) of 5% and an inhibition (Escherichia coli [3]) of 3%.
